Reference: article PMC4936951 (Molecular pharmaceutics, 2016)
Where “and” joins values, the source holds several entries; their conditions need not be identical. Identical values can stand only once. Like-named read-outs stand apart in the source and are kept apart here.

Experiments:
[1] = tested on: HCT 116/δOR (positive) and HCT 116/RFP (negative) DWC tumors; assay: Intravital confocal microscopy in dorsal skinfold window chamber; format: in vivo, mouse
Procedure, shortened: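 Dorsal skinfold window chamber mice carrying HCT 116/δOR or HCT 116/RFP tumors received 45 nmol/kg via tail vein. Confocal imaging with 25× lens, 3570 pixels/min: continuous for 30 min, including 1, 1.5, 2 and 5 min frames, then further time points up to 24 h. Mean intensity ROIs placed in the vessel interior, in adjacent tumor tissue, and over tumor across time.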

[2] = tested on: δOR+ (HCT 116/δOR) and δOR− (HCT 116) tumor xenografts; format: in vivo, athymic nude female mice; settings: for Rate of uptake, Slope × 10^7 / Rate of clearance, Slope × 10^7: linear regression, n=5
Procedure, shortened: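 Athymic nude female mice carried bilateral xenografts of 8×10^6 HCT 116 (left) and HCT 116/δOR (right) cells, grown to mean 500 mm3 by caliper (length×width²/2). Single i.v. dose of 4.5 nmol/kg. IVIS 200 Cy5 imaging at 3, 9, 15, 30, 45 min and 1.5, 3, 6, 12, 18, 24, 48, 72, 96, 168 h. Readout after background subtraction and pre-injection autofluorescence correction: ROI mean surface radiance in efficiency units.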

HCT 116/δOR cells = format: cell-based, human
Procedure, shortened: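 HCT 116/δOR cells (DMEM/F12, 10% calf serum, 1% pen/strep) on glass-bottom dishes, PBS-rinsed, exposed to 2.5 nM agent in Fluorobrite DMEM at 37°C, 5% CO2. Imaged every 30 s for 15 min; then rinsed and imaged in fresh medium, 4 fields every 10 min to 24 h (40× oil, Cy5, 1.5 s). Per-cell ROI intensity×area gave cytoplasm and membrane (total minus cytoplasm) fluorescence; 11–25 cells/day, three days.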

[3] = tested on: tumors and organs (spleen, pancreas, liver, kidneys, GI tract, heart, lungs); assay: Ex vivo biodistribution by fluorescence imaging of excised tumors and organs; format: in vivo, mice; settings: 4.5 nmol/kg
Procedure, shortened: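 Separate group of bilateral HCT 116 / HCT 116/δOR xenograft mice given 4.5 nmol/kg. At 0, 7.5 min, 15 min, 45 min, 3 h, 6 h, 24 h and 48 h: imaged in vivo, then euthanized. Tumors, spleen, pancreas, liver, kidneys, GI tract, heart and lungs excised and fluorescence-imaged ex vivo. Animals kept in low light after dosing.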

δ-opioid receptor = settings: read-out: Ki (binding affinity); δ-opioid receptor antagonist; cited from earlier work
[4] = tested on: δOR+ (HCT 116/δOR) and δOR− (HCT 116) tumor xenografts; assay: Dose determination by in vivo fluorescence imaging of bilateral tumor xenografts; parameters: species or system nu/nu mice; settings: 50 nmol/kg i.v., 24 h post-administration
Procedure, shortened: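 Female nu/nu mice received 8×10^6 cells, HCT 116 in the left flank and HCT 116/δOR in the right, and were imaged after 1 week. Dose given by tail-vein i.v. injection. Animals imaged immediately to confirm injection, then at 24 h, on an IVIS 200. Agent stored in dark aliquots at −80°C; animals kept in a dark chamber. Autofluorescence ratio taken from radiance in identical ROIs on background-subtracted Cy5 and autofluorescence images.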

[5] = 45 nmol/kg via tail vein, δOR negative tumor vessel

Dmt-Tic-Lys(Cy5)-OH [Dmt-Tic-Cy5]
time of clearance from tumor vasculature [1, 5]: ≤ 2 min
time to peak intensity in tumor vasculature [1, 5]: ≤ 1 min
time of highest fluorescence intensity in negative tumor (intravital) ([1]; 45 nmol/kg, HCT 116/RFP DWC tumor): 10 min
time of highest fluorescence intensity in positive tumor (intravital) ([1]; 45 nmol/kg, HCT 116/δOR DWC tumor): 30 min
time of clearance of fluorescence from negative tumor (intravital) ([1]; 45 nmol/kg, positive tumor still strong signal): ≤ 24 h
time of clearance from δOR− tumor (nearly pre-injection levels) ([2]; 4.5 nmol/kg i.v.): ≤ 6 h
time of maximum fluorescence in δOR− tumor ([2]; 4.5 nmol/kg i.v.): 15 min
time of maximum fluorescence signal in δOR+ tumor ([2]; 4.5 nmol/kg i.v.): 3 h
time of systemic clearance ([2]; 4.5 nmol/kg i.v., based on clearance from negative tumor): ≤ 6 h
enhancement in positive tumor relative to negative tumor ([2]; 4.5 nmol/kg, from 30 min to 96 h post-administration): > 3 fold
Mean FOE (+ tumor/− tumor) ([2]; 4.5 nmol/kg, time 0.15 h): 2.7
Mean FOE (+ tumor/− tumor) ([2]; 4.5 nmol/kg, time 0.25 h): 2.7
Mean FOE (+ tumor/− tumor) ([2]; 4.5 nmol/kg, time 0.50 h): 3.2
Mean FOE (+ tumor/− tumor) ([2]; 4.5 nmol/kg, time 0.75 h): 4.5
Mean FOE (+ tumor/− tumor) ([2]; 4.5 nmol/kg, time 1 h): 6.5
Mean FOE (+ tumor/− tumor) ([2]; 4.5 nmol/kg, time 3 h): 9.7
Mean FOE (+ tumor/− tumor) ([2]; 4.5 nmol/kg, time 6 h): 17.5
Mean FOE (+ tumor/− tumor) ([2]; 4.5 nmol/kg, time 12 h): 13.5
Mean FOE (+ tumor/− tumor) ([2]; 4.5 nmol/kg, time 18 h): 26.7
Mean FOE (+ tumor/− tumor) ([2]; 4.5 nmol/kg, time 24 h): 20.6
Mean FOE (+ tumor/− tumor) ([2]; 4.5 nmol/kg, time 48 h): 8.9
Mean FOE (+ tumor/− tumor) ([2]; 4.5 nmol/kg, time 72 h): 10.8
Mean FOE (+ tumor/− tumor) ([2]; 4.5 nmol/kg, time 96 h): 5.6
Mean FOE (+ tumor/− tumor) ([2]; 4.5 nmol/kg, time 168 h): 1.8
ratio of enhancement in target positive tumors ([2]; maintained from 6 h to 24 h post-administration): approximately 20 fold
Rate of uptake, Slope × 10^7 ([2]; δOR+ tumor, 0 to 0.75 h): 264 Efficiency/h
Rate of clearance, Slope × 10^7 ([2]; δOR+ tumor, 3 to 96 h): −1.45 Efficiency/h
Rate of uptake, Slope × 10^7 ([2]; δOR− tumor, 0 to 0.25 h): 211 Efficiency/h
Rate of clearance, Slope × 10^7 ([2]; δOR− tumor, 0.25 to 24 h): −14.6 Efficiency/h
maximum ratio of fluorescence inside (cytoplasm)/outside (cell membrane) (HCT 116/δOR cells; 2.5 nM): 1.69
time to observed cell-surface labeling after addition of ligand (HCT 116/δOR cells; 2.5 nM): ~ 2 min and 2 min
period of gradual tumor cell internalization (HCT 116/δOR cells; after addition of agent): 6 h and ~ 7 h and 7 h
fluorescence signal in heart, lungs, GI tract, spleen and pancreas (ex vivo) [3]: minimal to no fluorescence signal
time of decrease to pre-injection levels in kidney and liver (ex vivo) ([3]; n=5): ≤ 24 h
time of highest fluorescence signal in kidney and liver (ex vivo) ([3]; n=5): 15 min
Ki (δ-opioid receptor): 3 nM
fold of enhancement (FOE) δOR+ tumor relative to δOR− tumor [4]: 5 fold
